Active and inactive are the calls of the source.
Key:
[1] = species: Cavia porcellus; assay: Relative agonist molar potency on the electrically stimulated guinea pig myenteric plexus longitudinal muscle preparation; type: functional, Muscle tissue
Method in brief: (§1)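 Electrically stimulated guinea pig ileum myenteric plexus–longitudinal muscle, measuring inhibition of twitch. Compounds active at 10⁻⁷ M or below were run in at least three independent preparations. Reversibility was checked with naloxone 2 × 10⁻⁶ M in the bath.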

[2] = species: Mus musculus; assay: Narcotic antagonistic potency evaluated by morphine-induced Straub tail phenomenon in mice; type: functional, organism-based; settings: read-out: pA2 (converted)
[3] = test system: Mus musculus; assay: Compound was evaluated for antagonist activity only at subagonistic dose levels in mice by mouse hotplate procedure; Inactive at 17 uM/kg; type: functional, organism-based
[4] = species: Mus musculus; assay: Compound was tested for narcotic agonist activity in mice by mouse hotplate procedure; type: functional
Method in brief: (§2)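 Male white Swiss-Webster mice, 25–35 g, at least five per dose. Baseline taken as three reaction times 15 min apart. Drug given s.c. in physiological saline. Hot plate read 10, 15 or 30 min after dosing, depending on compound class. Analgesia means postinjection time over double the control, with a 30 s cutoff. ED50 by probit analysis on free-base molar dose.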

[5] = test system: Mus musculus; assay: Compound was evaluated for antagonist activity only at subagonistic dose levels in mice by mouse hotplate procedure; Inactive at 115 uM/kg; type: functional, organism-based
[6] = test system: Mus musculus; assay: Compound was tested for narcotic agonist activity in mice by mouse hotplate procedure; Inactive at 115 uM/kg; type: functional, organism-based; method in brief: as §2
[7] = species: Cavia porcellus; assay: Relative agonist molar potency on the electrically stimulated guinea pig myenteric plexus longitudinal muscle preparation at 10e-6; Inactive; type: functional; settings: Muscle tissue; method in brief: as §1
[8] = test system: Mus musculus; assay: Compound was evaluated for antagonist activity only at subagonistic dose levels in mice by mouse hotplate procedure; Inactive at 26 uM/kg; type: functional, organism-based
[9] = species: Mus musculus; assay: Narcotic antagonistic potency evaluated in morphine-induced Straub tail phenomenon in mice; type: functional, organism-based; settings: read-out: pA2 (converted)
[10] = species: Mus musculus; assay: Compound was evaluated for antagonist activity only at subagonistic dose levels in mice by mouse hotplate procedure; type: functional
[11] = test system: Mus musculus; assay: Compound was tested for narcotic agonist activity in mice by mouse hotplate procedure; Inactive at 110 uM/kg; type: functional, organism-based; method in brief: as §2
[12] = test system: Mus musculus; assay: Compound was evaluated for antagonist activity only at subagonistic dose levels in mice by mouse hotplate procedure; Inactive at 60 uM/kg; type: functional, organism-based
[13] = test system: Mus musculus; assay: Compound was tested for narcotic agonist activity in mice by mouse hotplate procedure; Inactive at 60 uM/kg; type: functional, organism-based; method in brief: as §2
[14] = test system: Mus musculus; assay: Compound was tested for narcotic agonist activity in mice by mouse hotplate procedure; Inactive at 55 uM/kg; type: functional, organism-based; method in brief: as §2
[15] = test system: Mus musculus; assay: Compound was evaluated for antagonist activity only at subagonistic dose levels in mice by mouse hotplate procedure; Inactive at 30 umol/kg; type: functional, organism-based
[16] = species: Mus musculus; assay: Compound was tested for narcotic agonist activity (effective dose) by mouse hotplate procedure
[17] = species: Mus musculus; assay: Compound was evaluated for antagonist activity only at subagonistic dose levels by mouse hotplate procedure; type: functional
[18] = test system: Mus musculus; assay: Compound was evaluated for antagonist activity only at subagonistic dose levels in mice by mouse hotplate procedure; Inactive at 15 umol/kg; type: functional, organism-based
[19] = test system: Mus musculus; assay: Compound was evaluated for antagonist activity only at subagonistic dose of 120 uM/kg levels in mice by mouse hotplate procedure; type: functional
[20] = test system: Mus musculus; assay: Compound was tested for narcotic agonist activity in mice by mouse hotplate procedure; Inactive at 120 uM/kg; type: functional, organism-based; method in brief: as §2
[21] = test system: Mus musculus; assay: Compound was evaluated for antagonist activity only at subagonistic dose levels in mice by mouse hotplate procedure; Inactive at 100 uM/kg; type: functional, organism-based
[22] = test system: Mus musculus; assay: Compound was tested for narcotic agonist activity in mice by mouse hotplate procedure; Inactive at 100 uM/kg; type: functional, organism-based; method in brief: as §2

**Q.** Which results are given for `CCC(=O)OC1(c2cccc(O)c2)CCN(C)CC1`?
**A.** Potency [1]: 0.011; Kb [2]: ≥ 1 µM; AD50 [3]: inactive; ED50 [4]: 110 µmol/kg

**Q.** For `C=CC[C@H]1CN(C)CC[C@@]1(OC(=O)CC)c1cccc(OC)c1`, which AD50 [5] is on record?
**A.** inactive

**Q.** What about the Kb [2] of the same compound?
**A.** ≥ 1 µM

**Q.** What about the ED50 [6] of the same compound?
**A.** inactive

**Q.** What about the Potency [7] of the same compound?
**A.** inactive

**Q.** What does the source list for `C=CC[C@@H]1CN(CC=C)CC[C@@]1(OC(=O)CC)c1cccc(OC)c1`?
**A.** Potency [1]: 0.033; Kb [2]: ≥ 1 µM; AD50 [8]: inactive; Inhibition [4]: 17%

**Q.** How did the Kb [9] turn out when `C=CCN1CC[C@]23c4c5ccc(O)c4O[C@H]2C(=O)CC[C@@]3(O)[C@H]1C5` [NALOXONE] was run?
**A.** 0.00295 µM

**Q.** `C=CC[C@@H]1CN(CC=C)CC[C@@]1(OC(=O)CC)c1cccc(O)c1` was tested. Which Kb [2] did it give?
**A.** ≥ 1 µM

**Q.** And the AD50 [10]?
**A.** 74.13 µM/kg

**Q.** And the ED50 [11]?
**A.** inactive

**Q.** And the Potency [7]?
**A.** inactive

**Q.** Which results are given for `C=CC[C@H]1CN(C)CC[C@@]1(OC(=O)CC)c1cccc(O)c1`?
**A.** Kb [2]: ≥ 1 µM; AD50 [12]: inactive; ED50 [13]: inactive; Potency [7]: inactive

**Q.** How did the ED50 [14] turn out when `C=CC[C@H]1CN(CC=C)CC[C@@]1(OC(=O)CC)c1cccc(O)c1` was run?
**A.** inactive

**Q.** What about the Kb [2] of the same compound?
**A.** ≥ 1 µM

**Q.** What about the AD50 [15] of the same compound?
**A.** inactive

**Q.** What about the Potency [7] of the same compound?
**A.** inactive

**Q.** With `CN1CC[C@]23c4c5ccc(O)c4O[C@H]2[C@@H](O)C=C[C@H]3[C@H]1C5` [MORPHINE] as the compound, how does the ED50 [16] read?
**A.** 12.4 µmol/kg

**Q.** `O=C1CC[C@@]2(O)[C@H]3Cc4ccc(O)c5c4[C@@]2(CCN3CC2CC2)[C@H]1O5` [NALTREXONE] was tested. Which Kb [9] did it give?
**A.** > 1 µM

**Q.** And the AD50 [17]?
**A.** 0.031 µM/kg

**Q.** What does the source list for `C=CC[C@@H]1CN(C)CC[C@@]1(OC(=O)CC)c1ccccc1`?
**A.** Potency [1]: 4.51; Kb [2]: ≥ 1 µM; ED50 [4]: 0.54 µmol/kg

**Q.** `C=CC[C@@H]1CN(C)CC[C@@]1(OC(=O)CC)c1cccc(OC)c1` was tested. Which Potency [1] did it give?
**A.** 0.12

**Q.** What about the Kb [2] of the same compound?
**A.** ≥ 1 µM

**Q.** And the AD50 [18]?
**A.** inactive

**Q.** And the ED50 [4]?
**A.** 34.7 µmol/kg

**Q.** Which results are given for `C=CC[C@@H]1CN(C)CC[C@@]1(OC(=O)CC)c1cccc(O)c1`?
**A.** AD50 [19]: 12%; ED50 [20]: inactive; Kb [2]: ≥ 1 µM; Potency [7]: inactive

**Q.** Which results are given for `CCC[C@@H]1CN(C)CC[C@@]1(OC(=O)CC)c1cccc(O)c1`?
**A.** Kb [2]: ≥ 1 µM; AD50 [21]: inactive; ED50 [22]: inactive; Potency [7]: inactive

**Q.** What does the source list for `CCC[C@H]1CN(C)CC[C@@]1(OC(=O)CC)c1cccc(O)c1`?
**A.** Kb [2]: ≥ 1 µM; AD50 [21]: inactive; ED50 [22]: inactive; Potency [7]: inactive
